These results are taken from ChEMBL document CHEMBL4680142, “Thiazolidine-2,4-dione-based irreversible allosteric IKK-β kinase inhibitors: Optimization into in vivo active anti-inflammatory agents” (Eur J Med Chem, 2020).

For orientation: IC50 means the concentration at which inhibition is half-maximal. What is called inhibition is how much of the control response was suppressed. By IC80 is commonly meant the concentration at which the effect reaches the 80% level.

Series [1] deals with T1, Inhibitor of nuclear factor kappa-B kinase subunit beta (Homo sapiens, UniProt O14920).
T1 sequence (O14920 whole entry): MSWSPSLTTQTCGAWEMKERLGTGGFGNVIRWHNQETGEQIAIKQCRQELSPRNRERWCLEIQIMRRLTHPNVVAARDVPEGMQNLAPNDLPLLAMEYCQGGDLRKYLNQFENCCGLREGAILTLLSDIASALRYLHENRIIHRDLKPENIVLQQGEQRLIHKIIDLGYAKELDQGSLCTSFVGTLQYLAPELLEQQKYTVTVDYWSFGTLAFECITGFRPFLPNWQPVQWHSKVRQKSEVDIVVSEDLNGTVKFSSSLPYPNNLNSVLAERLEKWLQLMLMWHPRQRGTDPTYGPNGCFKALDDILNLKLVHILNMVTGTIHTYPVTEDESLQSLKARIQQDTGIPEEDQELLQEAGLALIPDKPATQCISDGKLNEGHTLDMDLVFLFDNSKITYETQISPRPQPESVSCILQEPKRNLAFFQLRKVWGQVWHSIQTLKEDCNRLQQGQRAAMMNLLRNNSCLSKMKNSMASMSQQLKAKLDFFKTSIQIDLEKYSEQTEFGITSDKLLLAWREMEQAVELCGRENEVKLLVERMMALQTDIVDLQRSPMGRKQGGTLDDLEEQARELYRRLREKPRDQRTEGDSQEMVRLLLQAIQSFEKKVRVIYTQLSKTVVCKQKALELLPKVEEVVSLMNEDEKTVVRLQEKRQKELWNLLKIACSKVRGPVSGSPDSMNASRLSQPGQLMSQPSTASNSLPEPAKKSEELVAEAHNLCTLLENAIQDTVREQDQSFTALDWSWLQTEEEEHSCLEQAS
Description: Allosteric inhibition of IKKbeta (unknown origin) using 5FAM-GRHDSGLDSMK-NH2 as substrate pretreated for 10 mins followed measured after 2 hrs by TR-FRET assay. The method, boiled down:
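Enzyme: 0.5 µg/mL IKK2, in 10 mM Tris-HCl pH 7.2, 10 mM MgCl2, 0.05% NaN3, 1 mM DTT, 0.01% Tween-20. Compound at 10 µM pre-incubated 10 min, then 1 µM 5-FAM IκBα peptide and 3 µM ATP added. Reaction 2 h at room temperature. IMAP binding reagent/terbium detection mix added 15 h before reading. TR-FRET read with 340 nm excitation, emission 495/520 nm. Percent inhibition or IC50 derived.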
Background: In TR-FRET formats the signal depends on donor and acceptor labels being close together.

Series [2] in a line: Effect on NO production in non-stimulated mouse RAW264.7 cells at 10 uM after 24 hrs by Griess reagent based assay. The note with it: raw264.7, 24 h. Background: Nitrite, measured by Griess reagent, commonly stands in for NO production.
The subject of series [3] is RAW264.7. Description: Antiinflammatory activity against mouse RAW264.7 cells assessed as reduction in LPS-induced PGE2 level incubated for 1 hr followed by LPS stimulation and measured after 24 hrs by ELISA. It counts as functional, cell-based. The method, boiled down:
(§1)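 RAW 264.7 cells (DMEM, 10% FBS, 37 °C, 5% CO2) plated at 2×10^5 cells/mL and left overnight. Compounds (0.1, 1, 10 µM) or NS-398 given for 1 h, then LPS 10 ng/mL for 24 h. Culture medium assayed by ELISA: competitive colorimetric for PGE2/TNF-α, mouse DuoSet for TNF-α/IL-6. IC50 is the concentration lowering the mediator to 50%.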

Series [4] deals with RAW264.7. Description: Antiinflammatory activity against mouse RAW264.7 cells assessed as reduction in LPS-induced NO level incubated for 1 hr followed by LPS stimulation and measured after 24 hrs by Griess reagent based assay. It counts as functional, cell-based. The method, boiled down:
(§2)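 RAW 264.7 cells in 24-well plates received compounds (0.1, 1, 10 µM) or L-NIL 40 µM positive control, then LPS 1 µg/mL for 24 h. Nitrite in the medium measured by Griess reaction as an NO surrogate. Values referenced to levels before and after LPS stimulation.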

Series [5] is described as follows: Cytotoxicity against non-stimulated mouse RAW264.7 cells upto 10 uM after 24 hrs by MTT assay. The following applies: raw264.7, 24 h.
For series [6], the system named is RAW264.7. Description: Antiinflammatory activity against mouse RAW264.7 cells assessed as reduction in LPS-induced TNF-alpha level at 10 uM incubated for 1 hr followed by LPS stimulation and measured after 24 hrs by ELISA relative to control. The following applies: time 25 hrs. It counts as functional. In outline: as §1
For orientation: An ELISA detects its analyte on a solid surface through an enzyme-linked reagent.

The test system of series [7] is RAW264.7. Description: Cytotoxicity against mouse RAW264.7 cells assessed as reduction in cell viability at 6 uM incubated for 24 hrs by MTT assay. It counts as cell-based. The following applies: raw264.7, 24 h. The method, boiled down: (§3)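 MTT viability in RAW 264.7 cells seeded at 1×10^5 cells/mL and incubated overnight. Compounds added with or without LPS (1 µg/mL) for 24 h. MTT for 4 h at 37 °C, formazan dissolved in DMSO, absorbance read at 540 nm. IC80 is the concentration reducing viability to 80% with LPS.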

Series [8] relates to RAW264.7. Description: Antiinflammatory activity against mouse RAW264.7 cells assessed as reduction in LPS-induced PGE2 production at 10 uM incubated for 1 hr followed by LPS stimulation and measured after 24 hrs by ELISA (reference value: 33.64 ng/ml). It counts as functional. In outline: as §1
In series [9] the test system is RAW264.7. Description: Antiinflammatory activity against mouse RAW264.7 cells assessed as reduction in LPS-induced TNF-alpha level at 0.1 to 1 uM incubated for 1 hr followed by LPS stimulation and measured after 24 hrs by ELISA. It counts as functional, cell-based. The following applies: dose 0.1-1 µM, time 25.0 hrs. The method, boiled down: as §1
The test system of series [10] is RAW264.7. Description: Antiinflammatory activity against mouse RAW264.7 cells assessed as reduction in LPS-induced TNF-alpha level incubated for 1 hr followed by LPS stimulation and measured after 24 hrs by ELISA. It counts as functional, cell-based. The method, boiled down:
as §1

The subject of series [11] is RAW264.7. Description: Antiinflammatory activity against mouse RAW264.7 cells assessed as reduction in LPS-induced PGE2 production at 0.1 to 1 uM incubated for 1 hr followed by LPS stimulation and measured after 24 hrs by ELISA. In kind it is functional, cell-based. The following applies: dose 0.1-1 µM, time 25.0 hrs. In outline:
as §1

The subject of series [12] is RAW264.7. Description: Antiinflammatory activity against mouse RAW264.7 cells assessed as reduction in LPS-induced IL-6 level incubated for 1 hr followed by LPS stimulation and measured after 24 hrs by ELISA. It counts as functional, cell-based. The method, boiled down:
as §1

Series [13] has as its system RAW264.7. Description: Cytotoxicity against mouse RAW264.7 cells assessed as reduction in cell viability incubated for 24 hrs in presence of LPS by MTT assay. In kind it is cell-based. The note with it: RAW264.7, 24 h. In outline:
as §3

The subject of series [14] is RAW264.7. Description: Antiinflammatory activity against mouse RAW264.7 cells assessed as reduction in LPS-induced PGE2 production at […] incubated for 1 hr followed by LPS stimulation and measured after 24 hrs by ELISA (reference value: 33.64 ng/ml). The following applies: time 25 hrs. It counts as functional.
Series [15] deals with RAW264.7. Description: Antiinflammatory activity against mouse RAW264.7 cells assessed as reduction in LPS-induced NO level at 40 uM incubated for 1 hr followed by LPS stimulation and measured after 24 hrs by Griess reagent based assay. In kind it is functional, cell-based. The method, boiled down: as §2

Calls of active or inactive are those of the source. No cut-off for these calls is given here.

For the molecule `CN1CCN(CCCCCOc2ccc(N3C(=O)S/C(=C\c4ccc(Oc5ccc(Br)cc5)cc4)C3=O)cc2)CC1`, the IC50 in series [1] came out at 430 nM.
With `Cc1ccc(Oc2ccc(/C=C3\SC(=O)N(c4cccc(OCCCCCN5CCN(C)CC5)c4)C3=O)cc2)cc1`, in [1], the IC50 was 2730 nM.
Still for that read-out and setting: as for `CN1CCN(CCCCCOc2ccc(N3C(=O)S/C(=C\c4ccc(Oc5ccc(F)cc5)cc4)C3=O)cc2)CC1`, the figure is 600 nM.
Take `CN1CCN(CCCCCOc2cccc(N3C(=O)S/C(=C\c4ccc(Oc5ccc(Br)cc5)cc4)C3=O)c2)CC1`: in series [1], the IC50 was 2670 nM.
Take `CN1CCN(CCCCCOc2cccc(N3C(=O)S/C(=C\c4ccc(Oc5ccc(F)cc5)cc4)C3=O)c2)CC1`: the Activity result (in series [2]; in series [5]; in the series on RAW264.7 [7]) was “Non-Toxic” throughout. Besides, the IC50 is greater than 10000 nM in the series with RAW264.7 [3]; greater than 10000 nM with RAW264.7 [4]; 6060 nM in series [1]; 7870 nM in the series on RAW264.7 [10]; greater than 10000 nM in the series on RAW264.7 [12]. Also, the inhibition at 10 µM in the series on RAW264.7 [6] was determined as 71%. For the same molecule, the result with RAW264.7 [8] (time 25.0 hrs) and in the series with RAW264.7 [11] was inactive. In addition, the inhibition result in the series on RAW264.7 [9] is “inactive”. In the series with RAW264.7 [13], the concentration for an effect of 80% (IC80) was 4430 nM.
`Cc1ccc(Oc2ccc(/C=C3\SC(=O)N(c4ccc(OCCCCCN5CCN(C)CC5)cc4)C3=O)cc2)cc1`: the half-maximal inhibitory concentration (IC50) in series [1] turned out to be 870 nM.
Regarding `CC(=O)Nc1ccc(Oc2ccc(/C=C3\SC(=O)N(c4ccc(OCCCCCN5CCN(C)CC5)cc4)C3=O)cc2)cc1`, in series [1], the IC50 was 1710 nM.
On the same count and under the same terms, as for `CN1CCN(CCCOc2ccc(N3C(=O)S/C(=C\c4ccc(Oc5ccc(F)cc5)cc4)C3=O)cc2)CC1`, the figure is 670 nM.
With `COc1ccc(Oc2ccc(/C=C3\SC(=O)N(c4ccc(OCCCCCN5CCN(C)CC5)cc4)C3=O)cc2)cc1`, the IC50 in [1] was determined as 700 nM.
The same measure, in the same setting: as for `CN1CCN(CCCCCOc2ccc(N3C(=O)S/C(=C\c4ccc(Oc5ccc(N)cc5)cc4)C3=O)cc2)CC1`, the figure is 2610 nM; as for `CN1CCN(CCCCCOc2cccc(N3C(=O)S/C(=C\c4ccc(Oc5ccc(C#N)cc5)cc4)C3=O)c2)CC1`, 840 nM.
With `CS(=O)(=O)Nc1ccc([N+](=O)[O-])cc1OC1CCCCC1` [NS-398], the Activity in the series with RAW264.7 [14] is 12.02 ng/mL.
Take `CC(=N)NCCCC[C@H](N)C(=O)O`: the result in the series on RAW264.7 [15] was Active.
Turning to `CN1CCN(CCCCCOc2cccc(N3C(=O)S/C(=C\c4ccc(Oc5ccc(Cl)cc5)cc4)C3=O)c2)CC1`, the Activity result in [2] was “Non-Toxic”; in series [5], “Non-Toxic”; with RAW264.7 [7], “Non-Toxic”; with RAW264.7 [8] (time 25 hrs), 13.87 ng/mL. Further, the IC50 with RAW264.7 [3] is 8520 nM; in the series with RAW264.7 [4], greater than 10000 nM; in series [1] it was 2610 nM; in the series on RAW264.7 [10], greater than 10000 nM; in the series with RAW264.7 [12], greater than 10000 nM. For the same molecule, in the series with RAW264.7 [6], the inhibition at 10 µM is 44%. The outcome with RAW264.7 [11] was inactive. Further, the concentration for an effect of 80% (IC80) with RAW264.7 [13] is greater than 10000 nM.
With `CN1CCN(CCCCCOc2cccc(N3C(=O)S/C(=C\c4ccc(Oc5ccc(N)cc5)cc4)C3=O)c2)CC1`, the half-inhibitory concentration (IC50) in [1] was 8070 nM.
For the molecule `CN1CCN(CCCCCOc2ccc(N3C(=O)S/C(=C\c4ccc(Oc5ccc(Cl)cc5)cc4)C3=O)cc2)CC1`, the IC50 in series [1] was determined as 700 nM.
Still for that read-out and setting: the figure for `COc1ccc(Oc2ccc(/C=C3\SC(=O)N(c4cccc(OCCCCCN5CCN(C)CC5)c4)C3=O)cc2)cc1` is 2430 nM.
